From ChEMBL document CHEMBL1148119, “Monoterpene hydroperoxides with trypanocidal activity from Chenopodium ambrosioides” (J Nat Prod, 2002) come the findings set out here.

Values after ≈ are worked out from the molar mass of the structure shown. Active and inactive are the calls of the source. No cut-off for these calls is given here.

Series [1] deals with Trypanosoma cruzi. Briefly: Trypanocidal activity against Trypanosoma cruzi Tulahuen epimastigotes up to 400 uM after 24 hrs. The series is classed as functional, organism-based. The method, boiled down:
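Tulahuen epimastigotes maintained in GIT medium with hemin (12.4 μM). Parasite suspension incubated 24 h with sample in EtOH plus autoclaved saline. Motility checked by microscopy (×100) and minimum lethal concentration (MLC) recorded. Duplicate assays; gentian violet positive control.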

The test system of series [2] is Trypanosoma cruzi. Briefly: Antitrypanosomal activity against Trypanosoma cruzi trypomastigotes infected in human HeLa cells assessed as number of amastigotes per infected cell at 1 ug/mL after 4 days by HeLa cell-infection assay. In kind it is functional. Summed up:
(§1)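 HeLa cells (5 × 10^3 cells/mL/well) grown on coverslips 2 days at 37 °C, 5% CO2, then infected with T. cruzi trypomastigotes (1.2 × 10^4 parasites/well). Compound in ethanol (10 µL) added right after infection. Day 4: fixed, Diff-Quik stained, mounted. >200 host cells in random fields scored for % infected cells (>1 amastigote) and mean amastigotes per infected cell. Mean ± SE.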

Series [3] has as its system Trypanosoma cruzi. Put plainly: Trypanocidal activity against Trypanosoma cruzi Tulahuen epimastigotes assessed as minimal lethal concentration after 24 hrs. The series is classed as functional. The method, boiled down: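 Tulahuen epimastigotes kept in GIT medium with hemin (12.4 µM). Parasites in medium (10 µL) incubated with sample in EtOH (5 µL) plus autoclaved saline (185 µL) for 24 h. Motility checked by microscopy (×100). MLC taken as minimum lethal concentration. Duplicates; gentian violet positive control.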

Series [4] relates to Trypanosoma cruzi. Briefly: Antitrypanosomal activity against Trypanosoma cruzi trypomastigotes infected in human HeLa cells assessed as inhibition of amastigotes proliferation at 1 ug/mL after 4 days by HeLa cell-infection assay. The series is classed as functional, organism-based. Summed up: as §1
For series [5], the system named is Trypanosoma cruzi. Put plainly: Antitrypanosomal activity against Trypanosoma cruzi trypomastigotes infected in human HeLa cells assessed as infection rate at 1 ug/mL after 4 days by HeLa cell-infection assay. The series is classed as functional. Summed up:
as §1

Series [6] relates to Trypanosoma cruzi. Briefly: Antitrypanosomal activity against Trypanosoma cruzi trypomastigotes infected in human HeLa cells assessed as inhibition of infection at 1 ug/mL after 4 days by HeLa cell-infection assay. The series is classed as functional. The method, boiled down: as §1
In the next series the test system is HeLa. Put plainly: Cytotoxicity against human HeLa cells at 10 ug/mL. The series is classed as cell-based.

As for `C=C(C)[C@@H]1C=C[C@](C)(O)CC1`, the outcome in the series with Trypanosoma cruzi [1] was inactive.
On to `CC(C)C12C=CC(C)(CC1)OO2` (stereo unspecified) [ASCARIDOLE], for which the Activity is reported as 22.8 in the series with Trypanosoma cruzi [2] and 8.5% in the series on Trypanosoma cruzi [5]. Besides, the MLC in the series on Trypanosoma cruzi [3] came out at 23 µM (≈ 3.87 µg/mL). Further, the outcome with Trypanosoma cruzi [4] was inactive.
Turning to `CN(C)c1ccc(C(=C2C=CC(=[N+](C)C)C=C2)c2ccc(N(C)C)cc2)cc1.[Cl-]` [GENTIAN VIOLET], the MLC with Trypanosoma cruzi [3] came to 6.3 µM.
With `C=C(C)[C@@H]1C=C[C@@](C)(OO)CC1`, the Activity with Trypanosoma cruzi [2] is recorded as 12; with HeLa, “Toxic”; in the series on Trypanosoma cruzi [5] it was 0.13%. For the same compound, the outcome in the series with Trypanosoma cruzi [6] was Active. Also, in the series on Trypanosoma cruzi [3], the MLC came to 0.8 µM (≈ 0.135 µg/mL). The result with Trypanosoma cruzi [4] was inactive.
Regarding `C=C(C)[C@@H]1C=C[C@@](C)(O)CC1`, the result with Trypanosoma cruzi [1] was inactive.
Consider `C=C(C)[C@H]1CCC(=C)[C@H](OO)C1`, for which the Activity is listed as 18.6 in the series with Trypanosoma cruzi [2], 63% with Trypanosoma cruzi [6], “Toxic” with HeLa and 4.4% in the series with Trypanosoma cruzi [5]. Also, the MLC in the series with Trypanosoma cruzi [3] amounted to 1.6 µM (≈ 0.269 µg/mL). Also, the outcome with Trypanosoma cruzi [4] was inactive.
On to `C=C(C)[C@H]1CCC(=C)[C@@H](OO)C1`, for which the MLC in the series on Trypanosoma cruzi [3] was 1.2 µM (≈ 0.202 µg/mL).
With `C=C(C)[C@H]1CCC(=C)[C@H](O)C1`, the result with Trypanosoma cruzi [1] was inactive.
As to `Oc1ncnc2[nH]ncc12` [ALLOPURINOL], the Activity in the series with Trypanosoma cruzi [2] came out at 10.9; with Trypanosoma cruzi [5] it was 7%. The outcome in the series with Trypanosoma cruzi [4] was inactive.
As to `C=C(C)[C@@H]1C=C[C@](C)(OO)CC1`, the Activity with Trypanosoma cruzi [2] was 19.1; with Trypanosoma cruzi [6], 88%; in the series on HeLa, “Toxic”; in the series with Trypanosoma cruzi [5], 1.5%. Moreover, in the series on Trypanosoma cruzi [3], the MLC came to 3.1 µM (≈ 0.522 µg/mL). Besides, the outcome in the series with Trypanosoma cruzi [4] was inactive.
As to `C=C(C)[C@H]1CCC(=C)[C@@H](O)C1`, in the series on Trypanosoma cruzi [1], the outcome was inactive.
